According to ChEMBL document CHEMBL5058577, “EUbOPEN Chemogenomics Library 2 (Multiplex)” (2022):

Test system: Fibroblast
Assay: Multiplex assay against human fibroblast
Assay type: toxicity, cell-based
In short: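 Values for tubulin, mitochondrial-mass and membrane-permeability phenotypes are per cents of cells with healthy nuclei. These cells were identified by CellPathfinder machine-learning gating of live cells that had been stained at seeding with Hoechst33342, BioTracker Green Microtubule Cytoskeleton Dye, MitoTracker Red and Annexin V Alexa Fluor 680 and imaged on a CQ1 microscope at 37°C and 5% CO2 after compound addition. The gating first set Hoechst high-intensity objects apart from normal cells, then split normal cells into healthy, pyknosed or fragmented nuclei, and pyknosed cells into mitotic or apoptotic.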

[1] = 12 h, 1 µM, compound concentration 1 uM, replicate 1
[2] = 12 h, 1 µM, compound concentration 1 uM, replicate 2
[3] = 12 h, 10 µM, compound concentration 10 uM, replicate 1
[4] = 12 h, 10 µM, compound concentration 10 uM, replicate 2
[5] = 24 h, 1 µM, compound concentration 1 uM, replicate 1
[6] = 24 h, 1 µM, compound concentration 1 uM, replicate 2
[7] = 24 h, 10 µM, compound concentration 10 uM, replicate 1
[8] = 24 h, 10 µM, compound concentration 10 uM, replicate 2
[9] = 48 h, 1 µM, compound concentration 1 uM, replicate 1
[10] = 48 h, 1 µM, compound concentration 1 uM, replicate 2
[11] = 48 h, 10 µM, compound concentration 10 uM, replicate 1
[12] = 48 h, 10 µM, compound concentration 10 uM, replicate 2

O=C(O)Cc1ccccc1Nc1c(Cl)cccc1Cl [DICLOFENAC]
Population Apoptotic (%) [1]: 43% | Population Fragmented Nuclei (%) [1]: 14% | Population Healthy Nuclei (%) [1]: 67% | Population Hoechst High Intensity Objects (%) [1]: 0% | Population Membrane Permeable-Phenotype (%) [1]: 1% | Population Mitochondria Different-Phenotype (%) [1]: 6% | Population Mitotic Cells (%) [1]: 56% | Population Normal (%) [1]: 99% | Population Pyknosed Nuclei (%) [1]: 17% | Population Tubulin-Different-Phenotype (%) [1]: 25% | Population Apoptotic (%) [2]: 33% | Population Fragmented Nuclei (%) [2]: 25% | Population Healthy Nuclei (%) [2]: 49% | Population Hoechst High Intensity Objects (%) [2]: 2% | Population Membrane Permeable-Phenotype (%) [2]: 7% | Population Mitotic Cells (%) [2]: 66% | Population Normal (%) [2]: 97% | Population Pyknosed Nuclei (%) [2]: 25% | Population Tubulin-Different-Phenotype (%) [2]: 49% | Population Apoptotic (%) [3]: 32% | Population Fragmented Nuclei (%) [3]: 14% | Population Healthy Nuclei (%) [3]: 68% | Population Hoechst High Intensity Objects (%) [3]: 0% | Population Membrane Permeable-Phenotype (%) [3]: 0% | Population Mitochondria Different-Phenotype (%) [3]: 5% | Population Mitotic Cells (%) [3]: 68% | Population Normal (%) [3]: 99% | Population Pyknosed Nuclei (%) [3]: 17% | Population Tubulin-Different-Phenotype (%) [3]: 24% | Population Apoptotic (%) [4]: 38% | Population Fragmented Nuclei (%) [4]: 36% | Population Healthy Nuclei (%) [4]: 46% | Population Hoechst High Intensity Objects (%) [4]: 6% | Population Membrane Permeable-Phenotype (%) [4]: 16% | Population Mitochondria Different-Phenotype (%) [4]: 8% | Population Mitotic Cells (%) [4]: 61% | Population Normal (%) [4]: 93% | Population Tubulin-Different-Phenotype (%) [4]: 54% | Population Apoptotic (%) [5]: 52% | Population Fragmented Nuclei (%) [5]: 15% | Population Healthy Nuclei (%) [5]: 66% | Population Hoechst High Intensity Objects (%) [5]: 2% | Population Membrane Permeable-Phenotype (%) [5]: 0% | Population Mitochondria Different-Phenotype (%) [5]: 4% | Population Mitotic Cells (%) [5]: 47% | Population Normal (%) [5]: 97% | Population Pyknosed Nuclei (%) [5]: 17% | Population Tubulin-Different-Phenotype (%) [5]: 29% | Population Apoptotic (%) [6]: 35% | Population Fragmented Nuclei (%) [6]: 28% | Population Healthy Nuclei (%) [6]: 49% | Population Hoechst High Intensity Objects (%) [6]: 3% | Population Membrane Permeable-Phenotype (%) [6]: 12% | Population Mitochondria Different-Phenotype (%) [6]: 6% | Population Mitotic Cells (%) [6]: 64% | Population Normal (%) [6]: 96% | Population Pyknosed Nuclei (%) [6]: 21% | Population Tubulin-Different-Phenotype (%) [6]: 50% | Population Apoptotic (%) [7]: 30% | Population Fragmented Nuclei (%) [7]: 16% | Population Healthy Nuclei (%) [7]: 68% | Population Hoechst High Intensity Objects (%) [7]: 5% | Population Membrane Permeable-Phenotype (%) [7]: 0% | Population Mitochondria Different-Phenotype (%) [7]: 5% | Population Mitotic Cells (%) [7]: 69% | Population Normal (%) [7]: 94% | Population Pyknosed Nuclei (%) [7]: 15% | Population Tubulin-Different-Phenotype (%) [7]: 19% | Population Apoptotic (%) [8]: 50% | Population Fragmented Nuclei (%) [8]: 31% | Population Healthy Nuclei (%) [8]: 50% | Population Hoechst High Intensity Objects (%) [8]: 2% | Population Membrane Permeable-Phenotype (%) [8]: 8% | Population Mitochondria Different-Phenotype (%) [8]: 10% | Population Mitotic Cells (%) [8]: 50% | Population Normal (%) [8]: 97% | Population Pyknosed Nuclei (%) [8]: 18% | Population Tubulin-Different-Phenotype (%) [8]: 55% | Population Apoptotic (%) [9]: 85% | Population Fragmented Nuclei (%) [9]: 21% | Population Healthy Nuclei (%) [9]: 61% | Population Hoechst High Intensity Objects (%) [9]: 3% | Population Membrane Permeable-Phenotype (%) [9]: 4% | Population Mitochondria Different-Phenotype (%) [9]: 4% | Population Mitotic Cells (%) [9]: 15% | Population Normal (%) [9]: 96% | Population Pyknosed Nuclei (%) [9]: 16% | Population Tubulin-Different-Phenotype (%) [9]: 24% | Population Apoptotic (%) [10]: 57% | Population Fragmented Nuclei (%) [10]: 36% | Population Healthy Nuclei (%) [10]: 53% | Population Hoechst High Intensity Objects (%) [10]: 5% | Population Mitotic Cells (%) [10]: 42% | Population Normal (%) [10]: 94% | Population Pyknosed Nuclei (%) [10]: 10% | Population Tubulin-Different-Phenotype (%) [10]: 44% | Population Apoptotic (%) [11]: 73% | Population Fragmented Nuclei (%) [11]: 22% | Population Healthy Nuclei (%) [11]: 65% | Population Hoechst High Intensity Objects (%) [11]: 3% | Population Membrane Permeable-Phenotype (%) [11]: 0% | Population Mitochondria Different-Phenotype (%) [11]: 3% | Population Mitotic Cells (%) [11]: 26% | Population Normal (%) [11]: 96% | Population Pyknosed Nuclei (%) [11]: 12% | Population Tubulin-Different-Phenotype (%) [11]: 28% | Population Apoptotic (%) [12]: 30% | Population Fragmented Nuclei (%) [12]: 35% | Population Healthy Nuclei (%) [12]: 50% | Population Membrane Permeable-Phenotype (%) [12]: 4% | Population Mitochondria Different-Phenotype (%) [12]: 6% | Population Mitotic Cells (%) [12]: 69% | Population Pyknosed Nuclei (%) [12]: 14% | Population Tubulin-Different-Phenotype (%) [12]: 53%
